Source: ChEMBL document CHEMBL5143675, “Attenuating the Streptococcus pneumoniae Competence Regulon Using Urea-Bridged Cyclic Dominant-Negative Competence-Stimulating Peptide Analogs” (J Med Chem, 2022)
Where a SMILES comes first, the peptide text is derived from it. [ ]: non-standard residue; d: D form. Orn = NCCC[C@H](N)C(=O)O; Dab = NCC[C@H](N)C(=O)O; Dap = NC[C@H](N)C(=O)O

What was measured:
[1] = Stability of the compound in CD-1 mouse assessed as drug degradation at 50 ug, iv by IVIS spectrum in vivo imaging analysis; format: ADME, organism-based; details: dose 50 µg
Summary of the method: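 Seven-week-old CD-1 mice (cohorts of 4–5) given Cy7.5-labelled peptide (50 μg/mouse) by retro-orbital i.v. injection, anaesthetized with 3% isoflurane and imaged by IVIS SpectrumCT fluorescence imaging.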

[2] = Antagonist activity against Streptococcus pneumoniae D39-pcomX-lacZ strain expressing ComD1 receptor assessed as inhibition of ComD1 receptor activity by beta-galactosidase reporter gene assay
Summary of the method: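 Reporter strains (pcomX::lacZ) grown on THY agar with 5% horse serum and 4 μg/mL chloramphenicol at 37 °C, 5% CO2; overnight THY broth culture diluted (1:50 D39, 1:10 TIGR4) and grown to early exponential phase (OD600 0.30–0.35 D39; 0.20–0.25 TIGR4). Primary screen at 10,000 nM peptide; EC50/IC50 from dose-response over a concentration range, three independent experiments, 95% confidence interval.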

[3] = Antagonist activity against Streptococcus pneumoniae TIGR4-pcomX-lacZ strain expressing ComD2 receptor assessed as inhibition of ComD2 receptor activity by beta-galactosidase reporter gene assay
Summary of the method: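 TIGR4 pcomX::lacZ reporter grown on THY plates with 5% horse serum and 4 μg/mL chloramphenicol (8–9 h, 37 °C, 5% CO2). 2–3 colonies were grown overnight (15 h) in THY with chloramphenicol, diluted 1:10, and grown 3–4 h to OD600 0.20–0.25. Peptides were tested as competitive inhibitors against native CSP2. […] Three independent experiments.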

[4] = Agonist activity against Streptococcus pneumoniae TIGR4-pcomX-lacZ strain expressing ComD2 receptor assessed as activation of ComD2 receptor activity by beta-galactosidase reporter gene assay
Summary of the method: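 Reporter strains (pcomX::lacZ) grown on THY agar with 5% horse serum and 4 μg/mL chloramphenicol at 37 °C, 5% CO2; overnight THY broth culture diluted (1:50 D39, 1:10 TIGR4) and grown to early exponential phase (OD600 0.30–0.35 D39; 0.20–0.25 TIGR4).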

| Compound | IC50 [2] | IC50 [3] | also measured |
| --- | --- | --- | --- |
| CC[C@H](C)[C@H](NC(=O)[C@H](Cc1ccccc1)NC(=O)[C@H](CC(=O)O)NC(=O)[C@H](CCCNC(=N)N)NC(=O)[C@H](Cc1ccccc1)NC(=O)[C@H](Cc1ccccc1)NC(=O)[C@H](CCCCN)NC(=O)[C@H](CO)NC(=O)[C@H](CC(C)C)NC(=O)[C@H](CCCNC(=N)N)NC(=O)[C@H](CCSC)NC(=O)[C@H](CCC(=O)O)NC(=O)CCCCC[N+]1=C(/C=C/C2=CC(=C/C=C3\N(C)c4ccc5ccccc5c4C3(C)C)/CCC2)C(C)(C)c2ccc3ccccc3c21)C(=O)N[C@@H](CC(C)C)C(=O)N[C@@H](CCC(N)=O)C(=O)N[C@@H](CCCNC(=N)N)C(=O)N[C@@H](CCCCN)C(=O)N[C@@H](CCCCN)C(=O)O | – | – | Drug degradation [1]: 36 h |
| CC[C@H](C)[C@H](NC(=O)[C@H](Cc1ccccc1)NC(=O)[C@H](CC(=O)O)NC(=O)[C@H](CCCNC(=N)N)NC(=O)[C@H](Cc1ccccc1)NC(=O)[C@H](Cc1ccccc1)NC(=O)[C@H](CCCCN)NC(=O)[C@H](CO)NC(=O)[C@H](CC(C)C)NC(=O)[C@H](CCCNC(=N)N)NC(=O)[C@H](CCSC)NC(=O)[C@H](C)N)C(=O)N[C@@H](CC(C)C)C(=O)N[C@@H](CCC(N)=O)C(=O)N[C@@H](CCCNC(=N)N)C(=O)N[C@@H](CCCCN)C(=O)N[C@@H](CCCCN)C(=O)O | 85.7 nM | – | – |
| CC[C@H](C)[C@H](NC(=O)[C@H](Cc1ccccc1)NC(=O)[C@H](CCCN)NC(=O)[C@H](CCCNC(=N)N)NC(=O)[C@H](Cc1ccccc1)NC(=O)[C@H](Cc1ccccc1)NC(=O)[C@H](CCN)NC(=O)[C@H](CO)NC(=O)[C@H](CC(C)C)NC(=O)[C@H](CCCNC(=N)N)NC(=O)[C@H](CCSC)NC(=O)[C@H](C)N)C(=O)N[C@@H](CC(C)C)C(=O)N[C@@H](CCC(N)=O)C(=O)N[C@@H](CCCNC(=N)N)C(=O)N[C@@H](CCCCN)C(=O)N[C@@H](CCCCN)C(=O)O (H-AMRLS[Dab]FFR[Orn]FILQRKK-OH) | – | > 1000 nM | – |
| CC[C@H](C)[C@H](NC(=O)[C@H](Cc1ccccc1)NC(=O)[C@H](CCCCN)NC(=O)[C@H](CCCNC(=N)N)NC(=O)[C@H](Cc1ccccc1)NC(=O)[C@H](Cc1ccccc1)NC(=O)[C@H](CN)NC(=O)[C@H](CO)NC(=O)[C@H](CC(C)C)NC(=O)[C@H](CCCNC(=N)N)NC(=O)[C@H](CCSC)NC(=O)[C@H](C)N)C(=O)N[C@@H](CC(C)C)C(=O)N[C@@H](CCC(N)=O)C(=O)N[C@@H](CCCNC(=N)N)C(=O)N[C@@H](CCCCN)C(=O)N[C@@H](CCCCN)C(=O)O (H-AMRLS[Dap]FFRKFILQRKK-OH) | 454 nM | – | EC50 [4]: 39.5 nM |
| CC[C@H](C)[C@H](NC(=O)[C@H](Cc1ccccc1)NC(=O)[C@H](CCCCN)NC(=O)[C@H](CCCNC(=N)N)NC(=O)[C@H](Cc1ccccc1)NC(=O)[C@H](Cc1ccccc1)NC(=O)[C@H](CCCN)NC(=O)[C@H](CO)NC(=O)[C@H](CC(C)C)NC(=O)[C@H](CCCNC(=N)N)NC(=O)[C@H](CCSC)NC(=O)[C@H](C)N)C(=O)N[C@@H](CC(C)C)C(=O)N[C@@H](CCC(N)=O)C(=O)N[C@@H](CCCNC(=N)N)C(=O)N[C@@H](CCCCN)C(=O)N[C@@H](CCCCN)C(=O)O (H-AMRLS[Orn]FFRKFILQRKK-OH) | 339 nM | > 1000 nM | – |
| CC[C@H](C)[C@H](NC(=O)[C@H](Cc1ccccc1)NC(=O)[C@H](CCN)NC(=O)[C@H](CCCNC(=N)N)NC(=O)[C@H](Cc1ccccc1)NC(=O)[C@H](Cc1ccccc1)NC(=O)[C@H](CCCN)NC(=O)[C@H](CO)NC(=O)[C@H](CC(C)C)NC(=O)[C@H](CCCNC(=N)N)NC(=O)[C@H](CCSC)NC(=O)[C@H](C)N)C(=O)N[C@@H](CC(C)C)C(=O)N[C@@H](CCC(N)=O)C(=O)N[C@@H](CCCNC(=N)N)C(=O)N[C@@H](CCCCN)C(=O)N[C@@H](CCCCN)C(=O)O (H-AMRLS[Orn]FFR[Dab]FILQRKK-OH) | – | > 1000 nM | – |
| CC[C@H](C)[C@H](NC(=O)[C@H](Cc1ccccc1)NC(=O)[C@H](CN)NC(=O)[C@H](CCCNC(=N)N)NC(=O)[C@H](Cc1ccccc1)NC(=O)[C@H](Cc1ccccc1)NC(=O)[C@H](CCCN)NC(=O)[C@H](CO)NC(=O)[C@H](CC(C)C)NC(=O)[C@H](CCCNC(=N)N)NC(=O)[C@H](CCSC)NC(=O)[C@H](C)N)C(=O)N[C@@H](CC(C)C)C(=O)N[C@@H](CCC(N)=O)C(=O)N[C@@H](CCCNC(=N)N)C(=O)N[C@@H](CCCCN)C(=O)N[C@@H](CCCCN)C(=O)O (H-AMRLS[Orn]FFR[Dap]FILQRKK-OH) | – | > 1000 nM | – |
| H-AMRLSKFFRKFILQRKK-OH | 217 nM | – | – |
| H-EMRISRIILDFLFLRKK-OH | – | – | EC50 [4]: 50.7 nM |

Now from value to compound, other results behind:

| IC50 [2] | IC50 [3] | Compound | also measured |
| --- | --- | --- | --- |
| 784 nM | > 1000 nM | CC[C@H](C)[C@H](NC(=O)[C@H](Cc1ccccc1)NC(=O)[C@H](CCCCN)NC(=O)[C@H](CCCNC(=N)N)NC(=O)[C@H](Cc1ccccc1)NC(=O)[C@H](Cc1ccccc1)NC(=O)[C@H](CCN)NC(=O)[C@H](CO)NC(=O)[C@H](CC(C)C)NC(=O)[C@H](CCCNC(=N)N)NC(=O)[C@H](CCSC)NC(=O)[C@H](C)N)C(=O)N[C@@H](CC(C)C)C(=O)N[C@@H](CCC(N)=O)C(=O)N[C@@H](CCCNC(=N)N)C(=O)N[C@@H](CCCCN)C(=O)N[C@@H](CCCCN)C(=O)O (H-AMRLS[Dab]FFRKFILQRKK-OH) | – |
| – | > 1000 nM | CC[C@H](C)[C@H](NC(=O)[C@H](Cc1ccccc1)NC(=O)[C@H](CCN)NC(=O)[C@H](CCCNC(=N)N)NC(=O)[C@H](Cc1ccccc1)NC(=O)[C@H](Cc1ccccc1)NC(=O)[C@H](CCN)NC(=O)[C@H](CO)NC(=O)[C@H](CC(C)C)NC(=O)[C@H](CCCNC(=N)N)NC(=O)[C@H](CCSC)NC(=O)[C@H](C)N)C(=O)N[C@@H](CC(C)C)C(=O)N[C@@H](CCC(N)=O)C(=O)N[C@@H](CCCNC(=N)N)C(=O)N[C@@H](CCCCN)C(=O)N[C@@H](CCCCN)C(=O)O (H-AMRLS[Dab]FFR[Dab]FILQRKK-OH) | – |
| – | > 1000 nM | CC[C@H](C)[C@H](NC(=O)[C@H](Cc1ccccc1)NC(=O)[C@H](CN)NC(=O)[C@H](CCCNC(=N)N)NC(=O)[C@H](Cc1ccccc1)NC(=O)[C@H](Cc1ccccc1)NC(=O)[C@H](CCN)NC(=O)[C@H](CO)NC(=O)[C@H](CC(C)C)NC(=O)[C@H](CCCNC(=N)N)NC(=O)[C@H](CCSC)NC(=O)[C@H](C)N)C(=O)N[C@@H](CC(C)C)C(=O)N[C@@H](CCC(N)=O)C(=O)N[C@@H](CCCNC(=N)N)C(=O)N[C@@H](CCCCN)C(=O)N[C@@H](CCCCN)C(=O)O (H-AMRLS[Dab]FFR[Dap]FILQRKK-OH) | – |
| – | > 1000 nM | CC[C@H](C)[C@H](NC(=O)[C@H](Cc1ccccc1)NC(=O)[C@H](CCCN)NC(=O)[C@H](CCCNC(=N)N)NC(=O)[C@H](Cc1ccccc1)NC(=O)[C@H](Cc1ccccc1)NC(=O)[C@H](CCCN)NC(=O)[C@H](CO)NC(=O)[C@H](CC(C)C)NC(=O)[C@H](CCCNC(=N)N)NC(=O)[C@H](CCSC)NC(=O)[C@H](C)N)C(=O)N[C@@H](CC(C)C)C(=O)N[C@@H](CCC(N)=O)C(=O)N[C@@H](CCCNC(=N)N)C(=O)N[C@@H](CCCCN)C(=O)N[C@@H](CCCCN)C(=O)O (H-AMRLS[Orn]FFR[Orn]FILQRKK-OH) | – |
